Measured values published in ChEMBL document CHEMBL4706532, “New Seco-DSP derivatives as potent chemosensitizers” (Eur J Med Chem, 2020).
Active and inactive are the calls of the source. No cut-off for these calls is given here.

Tests used:
[1] = tested on: HUVEC; assay: Cytotoxicity against human HUVEC cells assessed as reduction in cell viability at 10 uM incubated for 48 hrs by MTT assay; assay type: cell-based
Summary of the method: (§1)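 Cells plated at 3~5 × 10^3 per well and allowed 24 h before exposure to compound or DMSO (negative control) for 48 h. MTT was added for 4 h, formazan dissolved in DMSO and absorbance read at 490 nm. Inhibition was calculated relative to DMSO and blank.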

[2] = Cytotoxicity against human HOSEC cells assessed as reduction in cell viability at 10 uM incubated for 48 hrs by MTT assay; assay type: cell-based; details: hose
Summary of the method: as §1, with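 “h. A2780/T and KB-VIN were grown in DMEM/F12 with 10% FBS, and HUVEC, HOSEC and T29 in RPMI-1640 with 10% FBS, all at 37 °C under 5% CO₂.” for “h.”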

[3] = Cytotoxicity against human T29 cells assessed as reduction in cell viability at 10 uM incubated for 48 hrs by MTT assay; assay type: cell-based; details: t29, 48 h
Summary of the method: as §1, with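 “h. A2780/T and KB-VIN were grown in DMEM/F12 with 10% FBS, and HUVEC, HOSEC and T29 in RPMI-1640 with 10% FBS, all at 37 °C under 5% CO₂.” for “h.”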

[4] = tested on: A2780/Taxol; assay: Cytotoxicity against human A2780T cells assessed as reduction in cell viability at 10 uM incubated for 48 hrs by MTT assay; assay type: cell-based
Summary of the method: as §1, with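 “h. A2780/T and KB-VIN were grown in DMEM/F12 with 10% FBS, and HUVEC, HOSEC and T29 in RPMI-1640 with 10% FBS, all at 37 °C under 5% CO₂.” for “h.”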

[5] = Reversal of multidrug resistance activity in P-gp overexpressing human A2780T cells assessed as potentiation of PTX-induced cytotoxicity by measuring reversal ratio at 10 uM incubated for 48 hrs in presence of paclitaxel by MTT assay; assay type: functional, A2780/Taxol
Summary of the method: (§2)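 Resistant cells were plated at 3~5 × 10^3 per well, given 24 h, then co-treated with test compound plus a range of anticancer drug concentrations (PTX for A2780/T, VCR for KB-VIN, cisplatin for A2780/CDDP) or DMSO for 48 h. Read-out was by MTT, 4 h at 37 °C, with absorbance at 490 nm. Reversal ratio = IC50 (drug alone) / IC50 (drug with compound).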

[6] = Reversal of multidrug resistance activity in P-gp overexpressing human KB-VIN cells assessed as potentiation of VCR-induced cytotoxicity by measuring reversal ratio at 10 uM incubated for 48 hrs in presence of VCR by MTT assay; assay type: functional; summary of the method: as §2
[7] = Reversal of multidrug resistance activity in human A2780/CDDP cells assessed as potentiation of CDDP-induced cytotoxicity by measuring reversal ratio at 10 uM incubated for 48 hrs in presence of CDDP by MTT assay; assay type: functional; summary of the method: as §2
[8] = tested on: A2780/Taxol; assay: Increase in P-gp expression in human A2780T cells at 10 uM incubated for 48 hrs by western blot analysis; assay type: functional, cell-based
Summary of the method: (§3)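 A2780/T cells (about 5×10^5 per well) were allowed 24 h, then treated with compound at 10 µM for 48 h at 37 °C. Cells were lysed in RIPA buffer with 1 mM PMSF. Lysates (20 µg protein) were run on 12% SDS-PAGE and transferred to PVDF. Blots were blocked in 3% BSA and probed overnight at 4 °C with anti-P-gp or GAPDH antibody (1:1000), then with HRP secondary (1:10000) for 1 h. Detection was by ECL with densitometry.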

[9] = tested on: A2780T; assay: Inhibition of P-gp mediated multidrug resistance activity in human A2780T cells assessed as increase in intracellular DOX accumulation at 10 uM incubated for 4 hrs in presence of doxorubicin by flow cytometry; assay type: cell-based
Summary of the method: (§4)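 A2780/T cells were seeded at about 5×10^5 per well and left 24 h. […] Cells were washed three times with ice-cold PBS and resuspended in cold PBS. DOX autofluorescence was measured by flow cytometry and by fluorescence/confocal microscopy. Data are given as mean ± SD.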

[10] = species on record: Homo sapiens; assay: Stimulation of human membrane P-gp ATPase activity at 0.5 mM using MgATP as substrate preincubated with enzyme for 5 mins followed by substrate addition and measured after 120 mins by ADP-Glo luminescence assay relative to control; assay type: cell membranes; details: time 125.0 min
Summary of the method: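 Reactions were started with 10 μL of 25 mM MgATP and run 120 min at 37 °C. ATP detection reagent was then added, and luminescence was read after about 20 min at room temperature (P-gp-Glo). Results are mean ± SD of three independent experiments.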

[11] = Cytotoxicity against human KB-VIN cells assessed as reduction in cell viability at 10 uM incubated for 48 hrs by MTT assay; assay type: cell-based
Summary of the method: as §1, with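 “h. A2780/T and KB-VIN were grown in DMEM/F12 with 10% FBS, and HUVEC, HOSEC and T29 in RPMI-1640 with 10% FBS, all at 37 °C under 5% CO₂.” for “h.”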

[12] = Reversal of multidrug resistance activity in P-gp overexpressing human A2780T cells assessed as potentiation of PTX-induced cytotoxicity by measuring reversal ratio at 1 uM incubated for 48 hrs in presence of paclitaxel by MTT assay; assay type: functional, A2780/Taxol; summary of the method: as §2
[13] = tested on: A2780/Taxol; assay: Decrease in P-gp expression in human A2780T cells at 10 uM incubated for 48 hrs by western blot analysis; assay type: functional, cell-based; summary of the method: as §3
[14] = tested on: A2780T; assay: Inhibition of P-gp mediated multidrug resistance activity in human A2780T cells assessed as increase in intracellular DOX accumulation at 10 uM incubated for 4 hrs in presence of doxorubicin by fluorescence microsocopy; assay type: cell-based; summary of the method: as §4
[15] = Reversal of multidrug resistance activity in P-gp overexpressing human A2780T cells assessed as potentiation of PTX-induced cytotoxicity by measuring reversal ratio at 200 nM incubated for 48 hrs in presence of paclitaxel by MTT assay

Row | SMILES | Activity [1] | Activity [2] | Activity [3] | Activity [4] | Ratio [5] | Ratio [6] | Ratio [7] | Activity [8] | inhibition [9] | fold change (FC) [10] | Activity [11] | Ratio [12] | inhibition [13] | inhibition [14] | Ratio [15]
1 | CCOc1ccc2c(=O)cc(CC)oc2c1COC(=O)/C=C/c1ccccc1 | Non-Toxic | Non-Toxic | Non-Toxic | Non-Toxic | 503 | 633 | 0.92 | inactive | Active | 1.2 | Non-Toxic | 4.24 | inactive | Active | 1.05
2 | CCOc1ccc2c(=O)cc(CC)oc2c1COC(=O)/C=C/c1ccc(OC)cc1 | Non-Toxic | Non-Toxic | Non-Toxic | Toxic | >1471 | 299 | 0.88 | inactive | Active | 1.2 | Non-Toxic | 128 | inactive | Active | 1.05
3 | CCOc1ccc2c(=O)cc(CC)oc2c1COC(=O)Cc1cc(OC)c(OC)c(OC)c1 | Non-Toxic | Non-Toxic | Non-Toxic | Non-Toxic | 677 | 628 | 0.97 | inactive | Active | 1.2 | Non-Toxic | 4.13 | inactive | Active | 1.05
4 | CCc1cc(=O)c2ccc(OC(C)C)c(COC(=O)Cc3cc(OC)c(OC)c(OC)c3)c2o1 | Non-Toxic | Non-Toxic | Non-Toxic | Non-Toxic | 576 | 604 | – | inactive | Active | 1.2 | Non-Toxic | 3.97 | inactive | Active | 1.05
5 | COc1ccc(CCN(C)CCCC(C#N)(c2ccc(OC)c(OC)c2)C(C)C)cc1OC (configuration not stated) | – | – | – | – | – | – | – | – | Active | 1.8 | – | – | – | Active | –
